Source: ChEMBL document CHEMBL1123033, “Synthesis and antiherpes simplex virus activity of 9-[(1,3-dihydroxy-2-propylthio)methyl]guanine” (1985)
Active and inactive are the calls of the source. The rule behind the calls is not given here.

Experiments:
Human betaherpesvirus 5 = assay: In vitro antiviral and anticellular activity was evaluated against human cytomegalovirus (HCMV AD 169) in […].; format: functional; settings: read-out: ID50 (the source's name)
In short: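 Plaque reduction assay in MRC-5 cells infected with HCMV and treated with the nucleoside analogue. ID50 is the dose cutting plaque numbers by 50% versus untreated controls.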

Human alphaherpesvirus 1 = assay: In vitro antiviral and anticellular activity was evaluated against herpes simplex virus HSV-1 (F strain) in vero cells tissue culture; format: functional; settings: Human alphaherpesvirus 1, Vero; read-out: ID50 (the source's name)
In short: (§1)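 Plaque reduction assay in Vero cells infected with HSV; cells exposed to the nucleoside analogue. ID50 is the dose giving a 50% drop in plaque count relative to untreated controls.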

Vero = assay: In vitro antiviral and anticellular activity was evaluated against vero cells in tissue culture; format: functional; settings: Chlorocebus sabaeus, read-out: ID50 (the source's name)
In short: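 Anticellular activity measured by cell proliferation assay in uninfected Vero cells.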

Human alphaherpesvirus 2 [1] = assay: In vitro antiviral and anticellular activity was evaluated against herpes simplex virus HSV-2 (G strain) in vero cells.; format: functional; settings: Human alphaherpesvirus 2, Vero; read-out: ID50 (the source's name); in short: as §1
Mus musculus [2] = assay: Mean survival time of HSV-2 induced mortality in mice was determined when the 3 mg/Kg of compound was administered subcutaneously; NS means not significant; format: functional, organism-based
In short: (§2)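 Mice (female Swiss-Webster, ~20 g) challenged intraperitoneally with 5 × 10^4 PFU HSV-2 strain G (~10 LD50); subcutaneous dosing once daily for 4 days, first dose 24 h after infection, with a saline group run alongside. Mean survival time in days ± standard deviation; probability by Mann-Whitney u-test.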

Mus musculus [3] = assay: Effect of subcutaneous dose at 30 mg/kg on HSV-2 induced mortality in mice(value in parentheses denotes probability; format: functional
In short: (§3)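 Female Swiss-Webster mice (~20 g) infected intraperitoneally with 5 × 10^4 PFU HSV-2 strain G (~10 LD50), then dosed subcutaneously once daily (24-h intervals) for 4 days starting 24 h post-infection, with a saline group run alongside. Read-out is survivors/total (15–16 mice per group) with percent survivors; probability by Fisher exact test.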

Mus musculus [4] = assay: Effect of subcutaneous dose at 10 mg/kg on HSV-2 induced mortality in mice; format: functional; in short: as §3
Mus musculus [5] = assay: Effect of subcutaneous dose at 10 mg/kg on HSV-2 induced mortality in mice; 7/16; format: functional; in short: as §3
Mus musculus [6] = assay: Effect of subcutaneous dose at 3 mg/kg on HSV-2 induced mortality in mice; format: functional; in short: as §3
Mus musculus [7] = assay: Effect of subcutaneous dose at 30 mg/kg on HSV-2 induced mortality in mice; 12/16; format: functional; in short: as §3
Mus musculus [8] = assay: Effect of subcutaneous dose at 3 mg/kg on HSV-2 induced mortality in mice; 4/16; format: functional; in short: as §3
Mus musculus [9] = assay: (§4) Mean survival time of HSV-2 induced mortality in mice was determined when the 10 mg/Kg of compound was administered subcutaneously; format: functional; in short: as §2
Mus musculus [10] = assay: Effect of subcutaneous dose at 30 mg/kg on HSV-2 induced mortality in mice; 2/16; format: functional; in short: as §3
Mus musculus [11] = assay: Mean survival time of HSV-2 induced mortality in mice was determined when the 30 mg/Kg of compound was administered subcutaneously; NS means not significant; format: functional, organism-based; in short: as §2
Mus musculus [12] = assay: Effect of subcutaneous dose at 10 mg/kg on HSV-2 induced mortality in mice; 1/16; format: functional; in short: as §3
Mus musculus [13] = assay: as §4; format: functional, organism-based; in short: as §2
Human alphaherpesvirus 2 [14] = assay: In vitro antiviral and anticellular activity was evaluated against herpes simplex virus HSV-2 (G strain) in vero (HSV-2 G ) cells.; format: functional; settings: Human alphaherpesvirus 2, Vero; read-out: ID50 (the source's name); in short: as §1
Mus musculus [15] = assay: Effect of subcutaneous dose at 100 mg/kg on HSV-2 induced mortality in mice; 8/15; format: functional; in short: as §3
Mus musculus [16] = assay: Effect of subcutaneous dose at 30 mg/kg on HSV-2 induced mortality in mice; format: functional; in short: as §3

SMILES	IC50 (Human alphaherpesvirus 1) [µM]	IC50 (Human betaherpesvirus 5) [µM]	IC50 (Vero) [µM]	IC50 (Human alphaherpesvirus 2 [1]) [µM]	Mean survival time (Mus musculus [4]) [days]	other results
Nc1nc2c(ncn2COCCO)c(=O)[nH]1 [ACYCLOVIR]	0.4	100	1100	1.5	–	–
Nc1nc2c(ncn2COC(CO)CO)c(=O)[nH]1 [GANCICLOVIR]	0.3	6	500	1.3	12.4	Mean survival time (Mus musculus [2]): inactive; Mean survival time (Mus musculus [3]): 13.8 days; Survivors (Mus musculus [5]): 7; Mean survival time (Mus musculus [6]): 11.2 days; Survivors (Mus musculus [7]): 12; Survivors (Mus musculus [8]): 4; Mean survival time (Mus musculus [9]): <0.001
Nc1nc(O)c2ncn(CSC(CO)CO)c2n1	0.9	80	900	–	9.7	Survivors (Mus musculus [10]): 2; Mean survival time (Mus musculus [11]): inactive; Survivors (Mus musculus [12]): 1; Mean survival time (Mus musculus [13]): inactive; IC50 (Human alphaherpesvirus 2 [14]): 8 µM; Survivors (Mus musculus [15]): 8; Mean survival time (Mus musculus [16]): 9.4 days

Continued, in another order:

IC50 (Human alphaherpesvirus 1) [µM]	SMILES	IC50 (Human betaherpesvirus 5) [µM]	IC50 (Vero) [µM]	IC50 (Human alphaherpesvirus 2 [1]) [µM]	Mean survival time (Mus musculus [4]) [days]	other results
25	Nc1nc(O)c2ncn(C[S+]([O-])C(CO)CO)c2n1 (centres undefined)	–	–	–	–	–
40	Nc1nc(O)c2ncn(CS(=O)(=O)C(CO)CO)c2n1	–	–	–	–	–
